# Reference: ChEMBL document CHEMBL1208755, “5-Nitro-2-furoic acid hydrazones: design, synthesis and in vitro antimycobacterial evaluation against log and starved phase cultures” (Bioorg Med Chem Lett, 2010)
# Legend:
# [1] = Cytotoxicity against african green monkey Vero cells after 72 hrs by MTT assay; format: cell-based; conditions: chlorocebus sabaeus
# [2] = Antimicrobial activity aagainst Mycobacterium sp. Mc2 in presence of acetate; format: functional
# [3] = tested on: Mycobacterium tuberculosis; assay: Antimicrobial activity aagainst Mycobacterium tuberculosis ATCC 14468 in starved phase by agar dilution method; format: functional
# Outline: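 Six-week nutrient-starved M. tuberculosis cells were tested by agar dilution in duplicate, following a literature procedure. MIC was taken as the lowest concentration giving complete inhibition of growth.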
# [4] = Antimicrobial activity aagainst Mycobacterium sp. Mc2 in log phase assessed as inhibition of growth; format: functional
# Outline: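 Agar dilution along the lines of NCCLS guidance, run in duplicate on log-phase cultures. MIC is the lowest compound concentration that gives complete inhibition of bacterial growth.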
# [5] = molecular target: T1, Isocitrate lyase (Mycobacterium tuberculosis) (UniProt P9WKK7); assay: Percent inhibition of Mycobacterium tuberculosis isocitrate lyase (ICL) at 10 uM
# T1 sequence (whole entry): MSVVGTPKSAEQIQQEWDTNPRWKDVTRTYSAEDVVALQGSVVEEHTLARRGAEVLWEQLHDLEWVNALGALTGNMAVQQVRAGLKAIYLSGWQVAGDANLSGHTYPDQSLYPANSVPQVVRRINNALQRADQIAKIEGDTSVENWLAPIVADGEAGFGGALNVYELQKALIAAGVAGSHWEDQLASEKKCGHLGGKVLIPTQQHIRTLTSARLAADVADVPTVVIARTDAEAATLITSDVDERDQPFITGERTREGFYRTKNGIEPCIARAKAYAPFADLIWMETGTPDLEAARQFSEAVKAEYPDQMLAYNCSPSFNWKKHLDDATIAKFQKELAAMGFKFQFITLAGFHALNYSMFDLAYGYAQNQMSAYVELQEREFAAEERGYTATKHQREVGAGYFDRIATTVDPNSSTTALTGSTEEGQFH
# Outline: (§1)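 Isocitrate lyase activity was measured at 37 °C with phenylhydrazine present, reading glyoxylate-phenylhydrazone formation at 324 nm. Percent inhibition was determined at a single concentration.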
# [6] = tested on: Mycobacterium tuberculosis; assay: Antimicrobial activity aagainst Mycobacterium tuberculosis ATCC 14468 in log phase by agar dilution method; format: functional
# Outline: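 M. tuberculosis log-phase cultures were tested by agar dilution following NCCLS-type guidance, in duplicate. MIC was taken as the lowest concentration giving complete inhibition of bacterial growth.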
# [7] = molecular target: T1, Isocitrate lyase (Mycobacterium tuberculosis); assay: Percent inhibition of Mycobacterium tuberculosis isocitrate lyase (ICL) at 100 uM; outline: as §1
compound,measurement,setting,value
C/C(=N\NC(=O)c1ccc([N+](=O)[O-])o1)c1ccc(Br)cc1,CC50 at 72 h,[1],> 178 µM
same,MIC,[2],4.43 µM
same,MIC,[3],17.8 µM
same,MIC,[4],17.8 µM
same,inhibition,[5],73.1%
same,MIC,[6],8.88 µM
O=C(N/N=C/c1ccc([N+](=O)[O-])o1)c1ccc([N+](=O)[O-])o1,CC50 at 72 h,[1],213 µM
same,MIC,[2],5.3 µM
same,MIC,[3],10.6 µM
same,MIC,[4],0.68 µM
same,inhibition,[5],86.8%
same,MIC,[6],2.65 µM
O=C(N/N=C/c1ccccc1C(F)(F)F)c1ccc([N+](=O)[O-])o1,CC50 at 72 h,[1],> 191 µM
same,MIC,[2],9.56 µM
same,MIC,[3],19.1 µM
same,MIC,[4],4.76 µM
same,inhibition,[5],30.1%
same,MIC,[6],4.76 µM
O=C(N/N=C/c1ccco1)c1ccc([N+](=O)[O-])o1,MIC,[2],25.1 µM
same,MIC,[4],50.2 µM
same,MIC,[6],25.1 µM
C/C(=N\NC(=O)c1ccc([N+](=O)[O-])o1)c1ccc(C)cc1,CC50 at 72 h,[1],> 218 µM
same,MIC,[2],43.5 µM
same,MIC,[3],43.5 µM
same,MIC,[4],43.5 µM
same,inhibition,[5],32.5%
same,MIC,[6],10.9 µM
O=C(N/N=C/c1ccccc1)c1ccc([N+](=O)[O-])o1,MIC,[2],48.2 µM
same,MIC,[4],192 µM
same,MIC,[6],48.2 µM
Cc1ccc(/C=N/NC(=O)c2ccc([N+](=O)[O-])o2)cc1,CC50 at 72 h,[1],> 229 µM
same,MIC,[2],22.9 µM
same,MIC,[3],91.5 µM
same,MIC,[4],45.7 µM
same,inhibition,[5],19.8%
same,MIC,[6],11.4 µM
O=C(N/N=C/c1ccc([N+](=O)[O-])cc1)c1ccc([N+](=O)[O-])o1,MIC,[2],20.6 µM
same,MIC,[4],82.2 µM
same,MIC,[6],20.6 µM
NNC(=O)c1ccncc1 [ISONIAZID],CC50 at 72 h,[1],> 456 µM
same,MIC,[2],> 91.1 µM
same,MIC,[3],> 91.1 µM
same,MIC,[4],45.6 µM
same,MIC,[6],0.72 µM
C/C(=N\NC(=O)c1ccc([N+](=O)[O-])o1)c1ccc([N+](=O)[O-])cc1,CC50 at 72 h,[1],> 197 µM
same,MIC,[2],19.6 µM
same,MIC,[3],19.6 µM
same,MIC,[4],19.6 µM
same,inhibition,[5],48.9%
same,MIC,[6],9.84 µM
CO[C@H]1/C=C/O[C@@]2(C)Oc3c(C)c(O)c4c(O)c(c(/C=N/N5CCN(C)CC5)c(O)c4c3C2=O)NC(=O)/C(C)=C\C=C\[C@H](C)[C@H](O)[C@@H](C)[C@@H](O)[C@@H](C)[C@H](OC(C)=O)[C@@H]1C [RIFAMPIN],CC50 at 72 h,[1],> 75.9 µM
same,MIC,[2],> 15.2 µM
same,MIC,[3],> 15.2 µM
same,MIC,[4],1.89 µM
same,MIC,[6],0.48 µM
O=C(N/N=C/c1ccccc1[N+](=O)[O-])c1ccc([N+](=O)[O-])o1,CC50 at 72 h,[1],206 µM
same,MIC,[2],10.3 µM
same,MIC,[3],41.1 µM
same,MIC,[4],10.3 µM
same,inhibition,[5],46.8%
same,MIC,[6],10.3 µM
C/C(=N\NC(=O)c1ccc([N+](=O)[O-])o1)c1ccc(F)cc1,CC50 at 72 h,[1],215 µM
same,MIC,[2],42.9 µM
same,MIC,[3],21.5 µM
same,MIC,[4],21.5 µM
same,inhibition,[5],28.1%
same,MIC,[6],5.35 µM
COc1ccc(/C=N/NC(=O)c2ccc([N+](=O)[O-])o2)cc1,MIC,[2],21.6 µM
same,MIC,[4],43.2 µM
same,MIC,[6],21.6 µM
O=C(N/N=C/c1ccc(F)cc1)c1ccc([N+](=O)[O-])o1,MIC,[2],45.1 µM
same,MIC,[4],90.2 µM
same,MIC,[6],22.5 µM
O=C(N/N=C/c1ccc(O)cc1)c1ccc([N+](=O)[O-])o1,MIC,[2],45.4 µM
same,MIC,[4],> 45.4 µM
same,MIC,[6],> 45.4 µM
C/C(=N\NC(=O)c1ccc([N+](=O)[O-])o1)c1ccccc1,CC50 at 72 h,[1],> 229 µM
same,MIC,[2],45.7 µM
same,MIC,[3],45.7 µM
same,MIC,[4],45.7 µM
same,inhibition,[5],34.9%
same,MIC,[6],11.4 µM
O=C(O)CC[N+](=O)[O-],inhibition,[7],63.2%
O=C(N/N=C/c1cccc(Br)c1)c1ccc([N+](=O)[O-])o1,MIC,[2],37 µM
same,MIC,[4],37 µM
same,MIC,[6],18.5 µM
COc1cc(/C=N/NC(=O)c2ccc([N+](=O)[O-])o2)ccc1O,MIC,[2],20.5 µM
same,MIC,[4],81.9 µM
same,MIC,[6],41 µM
C/C(=N\NC(=O)c1ccc([N+](=O)[O-])o1)c1ccccc1O,MIC,[2],> 43.2 µM
same,MIC,[4],> 43.2 µM
same,MIC,[6],> 43.2 µM
O=C(N/N=C/c1ccc(Cl)cc1)c1ccc([N+](=O)[O-])o1,MIC,[2],10.7 µM
same,MIC,[4],42.6 µM
same,MIC,[6],21.3 µM
O=C(N/N=C/c1c(Cl)cccc1Cl)c1ccc([N+](=O)[O-])o1,MIC,[2],38.1 µM
same,MIC,[4],76.2 µM
same,MIC,[6],19 µM
O=C(N/N=C/c1ccc(Br)cc1)c1ccc([N+](=O)[O-])o1,MIC,[2],37 µM
same,MIC,[4],73.9 µM
same,MIC,[6],18.5 µM
